Measured values from ChEMBL document CHEMBL1127084, “Synthesis and structure-activity studies of a series of [(hydroxybenzyl)amino]salicylates as inhibitors of EGF receptor-associated tyrosine kinase activity” (J Med Chem, 1993).

Key:
[1] = Inhibition of tyrosine kinase activity in ER 22 membrane fraction by competition with the RRSrc peptide using [32P]-gamma ATP as radioligand; assay type: cell membranes
In short: (§1)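 Enzyme source was membrane fractions of ER 22 cells (CCL 39 cells transfected with EGF receptor). Inhibitors were added at various concentrations and phosphorylation of the peptide was measured.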

[2] = biological target: Epidermal growth factor receptor (Homo sapiens) (UniProt P00533); settings: ER22; 20 uM
[3] = biological target: Epidermal growth factor receptor (Homo sapiens) (UniProt P00533); settings: ER22; 10 uM
[4] = Inhibition of ER22 EGF-receptor expressing cell membrane tyrosine kinase activity at 100 uM
[5] = Inhibition of ER22 EGF-receptor expressing cell membrane tyrosine kinase activity; in short: as §1

Chain of Epidermal growth factor receptor (Homo sapiens) (P00533 whole entry): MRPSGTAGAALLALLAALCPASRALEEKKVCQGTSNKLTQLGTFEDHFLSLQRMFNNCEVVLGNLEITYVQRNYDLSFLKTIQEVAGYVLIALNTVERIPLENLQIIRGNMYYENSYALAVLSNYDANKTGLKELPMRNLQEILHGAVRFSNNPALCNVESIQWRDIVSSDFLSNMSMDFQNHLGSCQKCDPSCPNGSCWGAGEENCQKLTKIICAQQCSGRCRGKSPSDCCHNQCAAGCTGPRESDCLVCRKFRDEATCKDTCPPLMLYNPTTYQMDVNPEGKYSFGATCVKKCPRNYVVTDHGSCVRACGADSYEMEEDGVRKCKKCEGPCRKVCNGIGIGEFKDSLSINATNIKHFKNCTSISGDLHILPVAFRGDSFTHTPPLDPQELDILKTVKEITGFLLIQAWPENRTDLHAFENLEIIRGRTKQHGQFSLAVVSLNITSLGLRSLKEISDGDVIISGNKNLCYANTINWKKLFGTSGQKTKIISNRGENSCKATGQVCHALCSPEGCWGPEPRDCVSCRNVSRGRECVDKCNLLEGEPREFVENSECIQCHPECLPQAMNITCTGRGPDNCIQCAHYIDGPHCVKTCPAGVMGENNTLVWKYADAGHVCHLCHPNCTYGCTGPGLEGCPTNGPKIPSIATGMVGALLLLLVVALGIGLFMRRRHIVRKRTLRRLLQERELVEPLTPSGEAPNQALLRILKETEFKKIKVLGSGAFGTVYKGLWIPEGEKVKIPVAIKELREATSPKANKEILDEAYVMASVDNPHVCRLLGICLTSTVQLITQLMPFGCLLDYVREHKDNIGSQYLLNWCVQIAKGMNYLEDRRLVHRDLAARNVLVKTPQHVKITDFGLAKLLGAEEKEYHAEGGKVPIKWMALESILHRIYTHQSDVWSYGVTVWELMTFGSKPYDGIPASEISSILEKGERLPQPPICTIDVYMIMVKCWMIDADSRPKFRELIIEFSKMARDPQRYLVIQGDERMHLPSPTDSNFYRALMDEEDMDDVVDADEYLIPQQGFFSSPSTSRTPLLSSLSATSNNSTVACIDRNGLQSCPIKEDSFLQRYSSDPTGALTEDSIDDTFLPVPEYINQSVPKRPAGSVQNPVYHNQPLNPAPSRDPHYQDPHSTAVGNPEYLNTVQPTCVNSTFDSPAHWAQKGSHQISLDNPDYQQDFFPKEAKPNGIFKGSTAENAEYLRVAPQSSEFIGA

Row | Structure (SMILES) | IC50 [1] [µM] | other results
1 | O=C(O)c1cc(NCc2ccccc2O)ccc1O | 25 | –
2 | COC(=O)c1cc(/N=C/c2ccc(O)c(O)c2)ccc1O | 10 | inhibition [2]: 37%
3 | COC(=O)c1cc(/N=C/c2ccc(O)cc2O)ccc1O | > 100 | inhibition [2]: 65%
4 | COC(=O)c1ccc(NCc2cc(O)ccc2O)cc1O | 0.2 | –
5 | COC(=O)c1cc(/N=C/c2cc(OC)ccc2OC)ccc1O | > 10 | inhibition [3]: 14%
6 | COC(=O)c1cc(NCc2cc(O)ccc2O)ccc1O | 0.6 | –
7 | O=C(O)c1cc(/N=C/c2ccccc2O)ccc1O | > 100 | –
8 | COC(=O)c1cc(/N=C/c2ccccc2O)ccc1O | > 100 | –
9 | O=C(O)c1cccc(NCc2cc(O)ccc2O)c1 | 2.4 | –
10 | COC(=O)c1cc(NCc2cccc(O)c2)ccc1O | – | inhibition [4]: 37%
11 | COC(=O)c1cc(/N=C/c2cc(O)ccc2O)ccc1O | 100 | –
12 | COC(=O)c1cc(NCc2cc(OC)ccc2OC)ccc1O | > 100 | inhibition [2]: 18%
13 | COC(=O)c1cc(/N=C/c2cccc(O)c2)ccc1O | > 100 | inhibition [2]: 20%
14 | COC(=O)c1ccc(/N=C/c2cc(O)ccc2O)cc1O | > 10 | –
15 | COC(=O)c1cccc(NCc2cc(O)ccc2O)c1 | 1.6 | –
16 | O=C(O)c1cccc(/N=C/c2cc(O)ccc2O)c1 | > 10 | –
17 | COC(=O)c1cc(NCc2cc(O)ccc2O)ccc1OC | 5 | –
18 | COC(=O)c1cc(NCc2ccc(O)cc2)ccc1O | – | IC50 [5]: > 10 µM
19 | COC(=O)c1cc(/N=C/c2cc(O)ccc2O)ccc1OC | > 100 | –
20 | O=C(O)c1cc(/N=C/c2cc(O)ccc2O)ccc1O | 5 | –
21 | COC(=O)c1cc(NCc2ccccc2O)ccc1O | 45 | –
22 | COC(=O)c1cc(/N=C/c2ccc(O)cc2)ccc1O | > 10 | –
